Reference: ChEMBL document CHEMBL1125076, “In vivo intracerebral microdialysis studies in rats of MPP+ analogues and related charged species” (1990)

Legend:
Format in all cases: functional
Rattus norvegicus [1] = organism: Rattus norvegicus; experiment: Percentage of basal lactate efflux before starting the drug perfusion (15 min) with average basal level 689+/-103 pmol/min
Procedure, shortened: (§1)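 Rat striatal microdialysis via U-shaped cellulose-membrane cannula, Ringer perfusion. Once lactate efflux stabilized, test compound perfused as 10 mM solution in Ringer for 15–150 min. Dialysate mixed on-line with lactate dehydrogenase (5 mg/mL) and 0.5 mM NAD+ in carbonate buffer pH 9.5. NADH formed was separated by C18 HPLC (0.05 M phosphate, pH 6.8) and detected electrochemically at 650 mV. Samples injected every 5 min. Change expressed as % of basal. At least duplicate experiments.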

Rattus norvegicus [2] = organism: Rattus norvegicus; experiment: Percentage of basal lactate efflux before starting the drug perfusion (1 min) with average basal level 689+/-103 pmol/min
Rattus norvegicus [3] = organism: Rattus norvegicus; experiment: (§2) Percentage of basal lactate efflux before starting the drug perfusion (150 min) with average basal level 689+/-103 pmol/min
Rattus norvegicus [4] = organism: Rattus norvegicus; experiment: as §2; procedure, shortened: as §1; remark: listed apart in the source

C[n+]1ccc(-c2ccccc2)cc1
Basal (Rattus norvegicus [1]): 280%
Basal (Rattus norvegicus [2]): 210%

C[n+]1ccc(-c2ccccc2)nc1
Basal (Rattus norvegicus [1]): 102%

C[n+]1cccc(-c2ccccc2)c1
Basal (Rattus norvegicus [1]): 240%

C[n+]1ccc(C(C)(C)C)cc1
Basal (Rattus norvegicus [1]): 106%

c1ccc2c(c1)CCNC2 [1,2,3,4-TETRAHYDROISOQUINOLINE]
Basal (Rattus norvegicus [3]): 98%

Cc1cc(-c2ccccc2)cc[n+]1C
Basal (Rattus norvegicus [2]): 200%

C[n+]1cccc2ccccc21
Basal (Rattus norvegicus [1]): 190%
Basal (Rattus norvegicus [4]): 200%

C[n+]1ccccc1-c1ccccc1
Basal (Rattus norvegicus [1]): 160%

Cc1ccccc1-c1cc[n+](C)cc1
Basal (Rattus norvegicus [2]): 155%

Cc1ccc(-[n+]2ccc(C)cc2)cc1
Basal (Rattus norvegicus [1]): 230%
Basal (Rattus norvegicus [2]): 180%
